Data taken from ChEMBL document CHEMBL4715732, “4-Phenylureido/thioureido-substituted 2,2-dimethylchroman analogs of cromakalim bearing a bulky 'carbamate' moiety at the 6-position as potent inhibitors of glucose-sensitive insulin secretion” (Eur J Med Chem, 2016).
pEC50, pIC50: −log10 of the molar value. The source made the active and inactive calls. No cut-off for these calls is given here.

Experiments:
Pancreatic islet [1] = test: Increase in intracellular Ca2+ concentration under deprived extracellular calcium and physiological condition in Wistar rat pancreatic islets at 10 uM measured up to 30 mins in presence of 2.8 mM extracellular glucose concentration by Fura-2 dye based fluorescence assay; format: functional, tissue-based; conditions: time min <=30
Procedure, shortened: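 Fura-2-loaded single rat islet cells were kept at 2.8 mM glucose in medium with or without extracellular calcium. Agent was added at 10 μM and fluorescence intensity was monitored.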

[2] = Residual glucose-induced insulin secretion in Wistar rat pancreatic islets at 1 uM incubated for 90 mins in presence of 16.7 mM glucose by radioimmunological assay relative to control; conditions: Pancreatic islet, 1.5 h
Rattus norvegicus [3] = species: Rattus norvegicus; test: Activation of ATP-sensitive potassium channel in perifused Wistar rat pancreatic islets assessed as increase in extracellular K+ concentration at 10 uM measured up to 90 mins in presence of 2.8 mM glucose and extracellular Ca2+ by scintillation counting method; conditions: filed as opener, time min <=90
Procedure, shortened: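 Rat islets were perifused in 2.8 mM glucose with extracellular Ca2+. Extracellular K+ was raised from 5 to 50 mM, and 45Ca outflow was measured with or without agent (10 μM) present continuously. Values are mean ± SEM of 10 individual experiments.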

Aorta [4] = test: Myorelaxant activity in aortic rings isolated from Wistar rat assessed as reduction in 30 mM KCl-induced contractions in presence of 10 uM KATP channel blocker glibenclamide; format: functional, tissue-based
Procedure, shortened: (§1)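 Endothelium-free rat aorta rings were contracted with 30 mM or 80 mM K+, with 1 or 10 μM glibenclamide present for some 30 mM series. Agent was applied cumulatively. EC50 is the concentration giving 50% relaxation of the KCl-induced contraction, reported as mean ± SEM (n).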

Aorta [5] = test: Myorelaxant activity in aortic rings isolated from Wistar rat assessed as reduction in KCl-induced contractions measured after 60 mins in presence of 80 mM KCl by force-displacement transducer; format: functional, tissue-based; procedure, shortened: as §1
Rattus norvegicus [6] = species: Rattus norvegicus; test: Activation of ATP-sensitive potassium channel in perifused Wistar rat pancreatic islets assessed as increase in extracellular K+ concentration at 10 uM measured up to 90 mins in presence of 2.8 mM glucose and absence of extracellular Ca2+ by scintillation counting method; conditions: filed as opener, time min <=90
Pancreatic islet [7] = test: (§2) Inhibition of glucose-induced insulin secretion in Wistar rat pancreatic islets incubated for 90 mins in presence of 16.7 mM glucose by radioimmunological assay; format: functional, tissue-based
Procedure, shortened: (§3)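 Rat pancreatic islets were incubated with 16.7 mM glucose, with test concentrations added to the medium (0.1, 0.5, 1 and 10 μM). Insulin release is given as a percentage of the control (no drug, 16.7 mM glucose), as mean ± SEM with n = number of samples. IC50 is the concentration giving a 50% reduction of the secretory response to glucose.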

[8] = as §2; format: functional, tissue-based; conditions: Pancreatic islet, 1.5 h; procedure, shortened: as §3
Rattus norvegicus [9] = species: Rattus norvegicus; test: Activation of ATP-sensitive potassium channel in perifused Wistar rat pancreatic islets assessed as inhibition of insulin secretion at 10 uM measured up to 90 mins in presence of 16.7 mM glucose by scintillation counting method; conditions: filed as opener, time min <=90
Procedure, shortened: (§4)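 Rat islets were prelabeled with 45Ca and perifused throughout with 16.7 mM glucose. Basal medium either contained extracellular Ca2+ or was Ca2+-free and enriched with 0.5 mM EGTA. Agent was added at 10 μM, and 45Ca outflow and insulin release were followed. Values are mean ± SEM of 5-6 individual experiments.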

Rattus norvegicus [10] = species: Rattus norvegicus; test: Activation of ATP-sensitive potassium channel in perifused Wistar rat pancreatic islets assessed as increase in 86Rb outflow at 10 uM measured up to 90 mins in basal media containing 5.6 mM glucose and glibenclamide by scintillation counting method; conditions: time min <=90
Procedure, shortened: (§5)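 Rat islets were perifused throughout in basal medium with 5.6 mM glucose and extracellular Ca2+, with or without the KATP blocker glibenclamide (10 μM). Test agent was added at 10 μM and 86Rb outflow was followed. Values are mean ± SEM of 6 individual experiments.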

Rattus norvegicus [11] = species: Rattus norvegicus; test: Ratio of EC50 for vasorelaxant activity in aortic rings isolated from Wistar rat assessed as reduction in KCl-induced contractions measured after 60 mins in presence of 80 mM KCl by force-displacement transducer to IC50 for inhibition of 16.7 mM glucose-induced insulin secretion in Wistar rat pancreatic islets incubated for 90 mins in presence of glucose by radioimmunological assay; format: functional
Rattus norvegicus [12] = species: Rattus norvegicus; test: Activation of ATP-sensitive potassium channel in perifused Wistar rat pancreatic islets assessed as increase in 86Rb outflow at 10 uM measured up to 90 mins by scintillation counting method; conditions: filed as opener, time min <=90
[13] = Residual 16.7 mM glucose-induced insulin secretion in Wistar rat pancreatic islets at 0.5 uM incubated for 90 mins in presence of glucose by radioimmunological assay relative to control; conditions: Pancreatic islet, 1.5 h
Pancreatic islet [14] = test: Increase in intracellular Ca2+ concentration under deprived extracellular calcium and physiological condition in Wistar rat pancreatic islets at 10 uM measured up to 30 mins in presence of 20 mM extracellular glucose concentration by Fura-2 dye based fluorescence assay; format: functional, tissue-based; conditions: time min <=30
Procedure, shortened: (§6)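 Single rat pancreatic islet cells were loaded with fura-2 and cytosolic Ca2+ was read as the 340:380 nm fluorescence ratio. Glucose was raised from 2.8 to 20 mM, in medium with or without external calcium. Agent (10 μM) was added afterwards, during the sustained phase.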

[15] = Residual glucose-induced insulin secretion in Wistar rat pancreatic islets at 10 uM incubated for 90 mins in presence of 16.7 mM glucose by radioimmunological assay relative to control; conditions: Pancreatic islet, 1.5 h
Aorta [16] = test: Myorelaxant activity in aortic rings isolated from Wistar rat assessed as reduction in 30 mM KCl-induced contractions in presence of 1 uM KATP channel blocker glibenclamide; format: functional, tissue-based; procedure, shortened: as §1
Rattus norvegicus [17] = species: Rattus norvegicus; test: Activation of ATP-sensitive potassium channel in perifused Wistar rat pancreatic islets assessed as increase in 45Ca efflux at 10 uM measured up to 90 mins in presence of 2.8 mM glucose and absence of extracellular Ca2+ by scintillation counting method; conditions: filed as opener, time min <=90
Procedure, shortened: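 Perifused rat islets carrying 45Ca were exposed to 2.8 mM glucose in medium with or without extracellular Ca2+. Agent was added at 10 μM and 45Ca outflow was monitored.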

Rattus norvegicus [18] = species: Rattus norvegicus; test: Activation of ATP-sensitive potassium channel in perifused Wistar rat pancreatic islets assessed as increase in [45]Ca efflux at 10 uM measured up to 90 mins in presence of 16.7 mM glucose and absence of extracellular Ca2+ by scintillation counting method; conditions: filed as opener, time min <=90; procedure, shortened: as §4
[19] = Residual glucose-induced insulin secretion in Wistar rat pancreatic islets at 0.1 uM incubated for 90 mins in presence of 16.7 mM glucose by radioimmunological assay relative to control; conditions: Pancreatic islet, 1.5 h
Rattus norvegicus [20] = species: Rattus norvegicus; test: Activation of ATP-sensitive potassium channel in perifused Wistar rat pancreatic islets assessed as inhibition of 45Ca outflow at 10 uM measured up to 90 mins in presence of 16.7 mM glucose and extracellular Ca2+ by scintillation counting method; conditions: filed as opener, time min <=90; procedure, shortened: as §4
Rattus norvegicus [21] = species: Rattus norvegicus; test: Activation of ATP-sensitive potassium channel in perifused Wistar rat pancreatic islets assessed as increase in 86Rb outflow at 10 uM measured up to 90 mins by scintillation counting method; conditions: filed as opener, time min <=90; remark: listed apart in the source
Pancreatic islet [22] = test: Decrease in cytosolic Ca2+ concentration during sustained phase in Wistar rat pancreatic islets at 10 uM measured up to 30 mins in presence of 2.8 to 20 mM extracellular glucose concentration by Fura-2 dye based fluorescence assay; format: functional, tissue-based; conditions: time min <=30; procedure, shortened: as §6
Rattus norvegicus [23] = species: Rattus norvegicus; test: Activation of ATP-sensitive potassium channel in perifused Wistar rat pancreatic islets assessed as increase in 86Rb outflow at 10 uM measured up to 90 mins by scintillation counting method; conditions: filed as opener, time min <=90; procedure, shortened: as §5
Aorta [24] = test: Myorelaxant activity in aortic rings isolated from Wistar rat assessed as reduction in 80 mM KCl-induced contractions; format: functional, tissue-based; procedure, shortened: as §1

Activity (Rattus norvegicus [3]): Active | pEC50 (Aorta [4]): 5.03 | pEC50 (Aorta [5]; 1 h, in the assay text read “30 mM KCl” for “80 mM KCl”): 4.98 | Activity (Rattus norvegicus [6]): Active | pIC50 [8]: 6.62 | Activity (Rattus norvegicus [9]): Active | Activity (Rattus norvegicus [10]): inactive | Ratio (Rattus norvegicus [11]): 44 | Activity (Rattus norvegicus [12]): Active | pEC50 (Aorta [16]): 4.94 | Activity (Rattus norvegicus [17]): Active | Activity (Rattus norvegicus [18]): Active | Activity (Rattus norvegicus [20]): Active | Activity (Rattus norvegicus [21]): Active | Activity (Rattus norvegicus [23]): Active | pEC50 (Aorta [24]): 4.91
SMILES: CC(C)(C)OC(=O)Nc1ccc2c(c1)C(NC(=O)Nc1cccc(C#N)c1)CC(C)(C)O2 (racemic)
Activity (Pancreatic islet [1]): Active | residual insulin secretion at 1 µM [2]: 15.6% | Activity (Aorta [5]): Dose-dependent effect | inhibition (Pancreatic islet [7]): Dose-dependent effect | residual insulin secretion at 0.5 µM [13]: 28.6% | Activity (Pancreatic islet [14]): Active | residual insulin secretion at 10 µM [15]: 7.4% | residual insulin secretion at 0.1 µM [19]: 82% | Activity (Pancreatic islet [22]): Active
